ChEMBL document CHEMBL1123566, “Synthesis and cardiac electrophysiological activity of 2- and 3-[(substituted phenyl)alkyl]quinuclidines. Structure-activity relationships” (1987)
Values joined by “and” are separate entries in the source; they are usually repeats but may differ in a detail not shown here. Identical values can stand only once.

How the values were obtained:
[1] = tested on: Canis familiaris; assay: Conduction time was determined by intraduodenal administration of two dosages of 10 mg/kg of compound in anesthetized dogs. Value was reported for experiment 1; format: functional, Canis lupus familiaris
In short: (§1)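 Anesthetized dogs given the compound intraduodenally, generally as two doses with the second a cumulative total (low/high). FRP and CT measured at 15, 30 and 45 min after dosing. HR and BP taken during nonpacing intervals. Values are percent change from control per animal. Activity criterion is FRP or CT prolonged ≥12%. Vehicle: 5% dextrose in water/tragacanth.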

[2] = tested on: Canis familiaris; assay: Conduction time was determined by intraduodenal administration of two dosages of 1 mg/kg (low dose) of compound in anesthetized dogs. Value was reported for experiment 2; format: functional, Canis lupus familiaris; in short: as §1
[3] = tested on: Canis familiaris; assay: Conduction time was determined by intraduodenal administration of two dosages of 10 mg/kg (high dose) of compound in anesthetized dogs. Value was reported for experiment 3; format: functional, Canis lupus familiaris; in short: as §1
[4] = tested on: Canis familiaris; assay: Conduction time was determined by intraduodenal administration of two dosages of 3 mg/kg (high dose) of compound in anesthetized dogs. Value was reported for experiment 2; format: functional, Canis lupus familiaris; in short: as §1
[5] = tested on: Canis familiaris; assay: Conduction time was determined by intraduodenal administration of two dosages of 3 mg/kg (low dose) of compound in anesthetized dogs. Value was reported for experiment 1; format: functional, Canis lupus familiaris
In short: (§2)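 Anesthetized dogs; compound given intraduodenally, generally as two doses, the second a cumulative (high) dose. LV functional refractory period and conduction time measured 15, 30 and 45 min after dosing; heart rate and blood pressure measured during nonpacing intervals. Values are % change from control, given per individual animal. Active if FRP or CT prolonged by ≥12%.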

[6] = tested on: Canis familiaris; assay: Heart rate was determined by intraduodenal administration of two dosages of 3 mg/kg of (high dose) compound in anesthetized dogs. Value was reported for experiment 2; format: functional, Canis lupus familiaris; in short: as §1
[7] = tested on: Canis familiaris; assay: Heart rate was determined by intraduodenal administration of two dosages of 3 mg/kg of (high dose) compound in anesthetized dogs. Value was reported for experiment 3; format: functional, Canis lupus familiaris; in short: as §1
[8] = tested on: Canis familiaris; assay: Heart rate was determined by intraduodenal administration of two dosages of 3 mg/kg of (low dose) compound in anesthetized dogs. Value was reported for experiment 1; format: functional, Canis lupus familiaris; in short: as §2
[9] = tested on: Canis familiaris; assay: Left ventricular refractory period was determined by intraduodenal administration of two dosages of 1 mg/kg of (low dose) compound in anesthetized dogs. Value was reported for experiment 3; format: functional, Canis lupus familiaris, Cardiac ventricle
In short: (§3)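 Anesthetized dogs, usually given two intraduodenal doses, with the second dose cumulative (low/high). Left ventricular FRP and CT were determined at 15, 30 and 45 min after dosing. HR and BP were measured during nonpacing intervals. Values are % change from control at low/high dose, for individual animals. The vehicle-stability set used 5% dextrose in water/tragacanth (n = 8).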

[10] = tested on: Canis familiaris; assay: Heart rate was determined by intraduodenal administration of two dosages of 10 mg/kg of (high dose) compound in anesthetized dogs. Value was reported for experiment 1; format: functional, Canis lupus familiaris; in short: as §2
[11] = tested on: Canis familiaris; assay: Left ventricular refractory period was determined by intraduodenal administration of two dosages of 1 mg/kg of (low dose) compound in anesthetized dogs. Value was reported for experiment 2; format: functional, Canis lupus familiaris, Cardiac ventricle; in short: as §3
[12] = tested on: Canis familiaris; assay: Left ventricular refractory period was determined by intraduodenal administration of two dosages of 3 mg/kg of (high dose) compound in anesthetized dogs. Value was reported for experiment 3; format: functional, Canis lupus familiaris, Cardiac ventricle; in short: as §3
[13] = tested on: Canis familiaris; assay: Left ventricular refractory period was determined by intraduodenal administration of two dosages of 3 mg/kg of (low dose) compound in anesthetized dogs. Value was reported for experiment 1; format: functional, Canis lupus familiaris, Cardiac ventricle
In short: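 Anesthetized dogs received two intraduodenal doses, the second cumulative (low dose/high dose). Left ventricular FRP and CT were measured 15, 30 and 45 min after dosing. Heart rate and mean blood pressure were taken during nonpacing intervals. Values are percent change from control. The vehicle was 5% dextrose in water/tragacanth. Activity was defined as ≥12% prolongation of FRP or CT.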

[14] = tested on: Canis familiaris; assay: Mean arterial blood pressure was determined by intraduodenal administration of two dosages of 1 mg/kg of (low dose) compound in anesthetized dogs. Value was reported for experiment 2; format: functional, Canis lupus familiaris; in short: as §3
[15] = tested on: Canis familiaris; assay: Mean arterial blood pressure was determined by intraduodenal administration of two dosages of 3 mg/kg of (high dose) compound in anesthetized dogs. Value was reported for experiment 3; format: functional, Canis lupus familiaris; in short: as §3
[16] = species on record: Canis familiaris; assay: In vitro electrophysiological evaluation in canine cardiac ventricular muscle reported as % change for the functional refractory period (FRP) concentration range of 0.1-10 uM; set-up: species or system Canis lupus familiaris, Muscle tissue
In short: (§4)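 Canine right ventricular/papillary muscle strips in oxygenated Tyrode's, extracellular extra-stimulus conduction-interval method. FRP and CT are read from conduction-interval curves before and during rising concentrations. Compound is a 10 mM aqueous stock diluted into Tyrode's. Each strip is used once as its own control. Readouts are percent change from control at 10 μM, plus the maximum change with its concentration.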

[17] = species on record: Canis familiaris; assay: In vitro electrophysiological evaluation in canine cardiac ventricular muscle reported as maximum % change for conduction time(CT) at 0.1-100 uM concentration range; format: functional, Canis lupus familiaris, Muscle tissue
In short: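 Canine right ventricle and papillary muscle strips in oxygenated Tyrode's solution, fitted with stimulating and recording electrodes. The extra-stimulus conduction-interval method was adapted for in vitro use. FRP and CT were read from a conduction-interval curve before and after various compound concentrations, and expressed as percent change from control. Compounds were taken from 10 mM deionized-water stock into Tyrode's. Each strip was used once as its own control.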

[18] = species on record: Canis familiaris; assay: In vitro electrophysiological evaluation in canine cardiac Purkinje fibres reported as percent change Vmax concentration range of 1-100 uM; format: functional; details: Canis lupus familiaris; Purkinje fiber
In short: (§5)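 Canine cardiac Purkinje fibers, intracellular recording, paced at a basic cycle length of 1 s. APD95 and Vmax are recorded together across cumulative concentrations. Compound is a 10 mM aqueous stock diluted into Tyrode's solution. Each fiber is used once as its own control. Readouts are percent change from control at 10 μM, and the maximum change with the concentration where it occurred.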

[19] = species on record: Canis familiaris; assay: In vitro electrophysiological evaluation in canine cardiac ventricular muscle reported as % change for conduction time(CT) at 0.1-100 uM concentration range; format: functional, Canis lupus familiaris, Muscle tissue; in short: as §4
[20] = species on record: Canis familiaris; assay: In vitro electrophysiological evaluation in canine cardiac ventricular muscle reported as % change for conduction time(CT) at 0.1-100 uM concentration range; Minimal (<IO%increase or a decrease in CT); format: functional, Canis lupus familiaris, Muscle tissue
[21] = species on record: Canis familiaris; assay: In vitro electrophysiological evaluation in canine cardiac Purkinje fibres reported as maximum percent change Vmax concentration range of 1-100 uM; format: functional; details: Canis lupus familiaris; Purkinje fiber; in short: as §5
[22] = species on record: Canis familiaris; assay: In vitro electrophysiological evaluation in canine cardiac Purkinje fibres reported as percent change Vmax concentration range of 0.01-100 uM; […]; format: functional; details: Canis lupus familiaris; Purkinje fiber; in short: as §5
[23] = species on record: Canis familiaris; assay: In vitro electrophysiological evaluation in canine cardiac ventricular muscle reported as % change for the functional refractory period (FRP) concentration range of 0.1-100 uM; set-up: species or system Canis lupus familiaris, Muscle tissue; in short: as §4
[24] = species on record: Canis familiaris; assay: In vitro electrophysiological evaluation in canine cardiac Purkinje fibres reported as maximum percent change Vmax concentration range of 0.1-10 uM; format: functional; details: Canis lupus familiaris; Purkinje fiber; in short: as §5
[25] = species on record: Canis familiaris; assay: In vitro electrophysiological activity in canine cardiac Purkinje fibres given as maximum % change for action potential duration at 0.01-100 uM concentration; format: functional, Canis lupus familiaris, Purkinje fiber; in short: as §5
[26] = species on record: Canis familiaris; assay: In vitro electrophysiological evaluation in canine cardiac Purkinje fibres reported as % change for action potential duration at 0.1-10 uM concentration range; format: functional, Canis lupus familiaris, Purkinje fiber
In short: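 Canine cardiac Purkinje fibres, intracellular microelectrode recording, paced at a basic cycle length of 1 s. APD95 and Vmax read simultaneously. Compound: 10 mM stock in deionized water, diluted into Tyrode's solution, tested over the stated concentration range. Each fibre used once as its own control. Result is % change from control, given at 10 µM or as the maximum with its concentration. M = <10% decrease or an increase in Vmax.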

CCCCCCC[N+](CC)(CC)CCCCc1ccc(Cl)cc1.O=P([O-])(O)O [CLOFILIUM PHOSPHATE]
CT [1]: -7% | CT [2]: -5% | CT [3]: -11% | CT [4]: -7% | CT [5]: -4% | HR [6]: -6% | HR [7]: -7% | HR [8]: -9% | LV FRP [9]: 4% | HR [10]: -24% | LV FRP [11]: -1% | LV FRP [12]: 4% | LV FRP [13]: 10% | Mean blood pressure [14]: -2% | Mean blood pressure [15]: 0% | FRP [16]: 38% | CT [17]: 19% | Vmax [18]: -50% and -49% | CT [19]: 11% | CT [20]: <10% | Vmax [21]: -69% and -65% | Vmax [22]: < 10% | FRP at 10microM [23]: -3% | Vmax [24]: -11% | APD95 [25]: 27% and 55% | APD95 [26]: 52%
